# Hits are enriched below; roughly 2.3% of the tested compounds scored in any of these assays.
# DSG3 Ab inh: inhibitors of pemphigus antibody binding to DSG3, primary screen, biochemical, bead-based, flow cytometry, scFv-GFP; 310,000 compounds, 0.48% hits; binding (percent of control), % at 10 µM; AID 588358, 2011; Desmoglein-3 (Homo sapiens), P32926; DSG3-coupled beads, scFv-anti-DSG3-GFP binding; active compounds read low;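 active = binding more than 3 SD below its plate's average and above zero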;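 note: hits lower antibody fragment binding to DSG3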
# GPR7 antag: GPR7 receptor antagonists, primary screen, cell-based, fluorescence, single concentration. inhibition, % at 4.4 µM. Neuropeptides B/W receptor type 1 (Homo sapiens), P48145. 290,000 compounds, 1.1% hits. GPR7-expressing cells, fluorescence antagonist assay; in the data active = inhibition above about 16%, passing the limit was not always enough;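 note: cells stimulated with the agonist NPW; 0% = agonist with vehicle and 100% = vehicle without agonist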
# p-CIP stab down: p/CIP-EGFP fusion destabilizers, primary screen, fluorescence, F442A cells; Q05BA5; 16 h; decrease of EGFP signal, % at 10 µM; 290,000 compounds, 0.01% hits; AID 1984, 2009;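 active = EGFP signal decrease of at least 30% at 10 µM or well 3 SD below plate mean, unless failing retest; inactive = the rest, including hits failing retest or dose response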
# CHT allo act: CHT positive allosteric modulators, primary screen, cell-based, membrane potential dye, choline EC20. High affinity choline transporter 1 (Homo sapiens), Q9GZV3. CHT-expressing cells; active compounds read high; LV-AA mutant CHT in HEK293 cells. B-score at 10 µM. 310,000 compounds, 0.49% hits. AID 488977, 2010;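 active = initial fluorescence not abnormally high and integrated response B-score, plate-corrected, over 3 SD above library mean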
# Target sequence (Q9GZV3 whole entry, looked up): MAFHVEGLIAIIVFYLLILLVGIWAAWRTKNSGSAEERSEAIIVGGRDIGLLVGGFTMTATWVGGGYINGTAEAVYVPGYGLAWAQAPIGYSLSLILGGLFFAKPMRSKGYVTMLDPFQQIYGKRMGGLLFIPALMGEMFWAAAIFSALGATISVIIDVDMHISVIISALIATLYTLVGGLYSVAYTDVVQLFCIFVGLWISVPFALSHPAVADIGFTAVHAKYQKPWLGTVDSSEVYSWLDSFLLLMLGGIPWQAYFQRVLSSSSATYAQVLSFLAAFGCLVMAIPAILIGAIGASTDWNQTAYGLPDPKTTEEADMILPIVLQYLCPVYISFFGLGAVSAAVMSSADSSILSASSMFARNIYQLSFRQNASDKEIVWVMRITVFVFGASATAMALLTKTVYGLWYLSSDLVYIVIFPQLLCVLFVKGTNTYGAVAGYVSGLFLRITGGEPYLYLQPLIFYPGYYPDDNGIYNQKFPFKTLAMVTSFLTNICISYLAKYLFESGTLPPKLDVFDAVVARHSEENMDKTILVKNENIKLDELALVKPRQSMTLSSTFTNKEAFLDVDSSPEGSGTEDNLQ
# T cell modulator: modulators of CD8 T cell-vesicle binding, primary screen, mouse 2C CD8+ T cells, flow cytometry. 330,000 compounds, 0.068% hits. response (vesicle binding), % at 7 µM. 2C CD8+ T cell-vesicle binding; active compounds read low;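 active = response, share of CD8 T cells binding vesicles, and their 90th percentile fluorescence all below set limits, cut at about 80% in these data, passing the limit was not always enough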;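 note: values below 100% mean blocked vesicle binding to the CD8+ T cells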
#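 System: murine 2C transgenic CD8+ T lymphocytes; also added: QL9-loaded Drosophila micro-vesicles; times: binding 1.5 h at 37 °C; measured by: flow cytometry, PE anti-B7-1 (FL2) versus Alexa647 anti-CD8 (FL8), PFA-fixed; control set: Peptide-free naked vesicles (low) and QL9 vesicles with 0.7% DMSO vehicle (high)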
# CHT inh: inhibitors of human choline transporter CHT; 310,000 compounds, 0.86% hits; B-score at 10 µM; High affinity choline transporter 1 (Homo sapiens), Q9GZV3; CHT-expressing cells, membrane potential dye, choline response; active compounds read low;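 active = B-score over 3 SD under the library average, and starting fluorescence ratio not unusually high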;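 note: choline stimulus applied at its EC90 after an EC20 pre-addition; B-score computed on integrated fluorescence ratio after choline addition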
# CHT act confirm: CHT activators, confirmation, cell-based, membrane potential dye, duplicate | activation, % at 10 µM | 2,500 compounds, 91% hits | CHT-expressing cells, membrane potential dye fluorescence (FDSS); % of choline EC20–EC90 response window; HEK293 expressing CHT LV-AA mutant; choline added at its EC20 | shares compounds with CHT allo act | AID 504833, 2011;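 active = primary screen active, with duplicate mean activation above negative control mean plus 3 SD, cut at about 11% in these data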
# HEK293 MP dye: membrane potential response in parental HEK293 cells, counter-screen for CHT activator project, cell-based, membrane potential dye. membrane potential dye fluorescence (FDSS); measured after EC20 choline addition. 2,500 compounds, 62% hits. shares compounds with CHT allo act. ratio readout change at 10 µM, hits read low. AID 623908, 2012;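 active = duplicate-averaged ratio beyond 3 SD from buffer wells, up or down, though filed actives are nearly all decreases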
# Active calls of the source: *; i = inactive; ? = inconclusive; · = no result shown.
SMILES,DSG3 Ab inh,GPR7 antag,p-CIP stab down,CHT allo act,T cell modulator,CHT inh,CHT act confirm,HEK293 MP dye
CCOc1ccc(Nc2ccc([N+](=O)[O-])c3nonc23)cc1,96,-9,-29,i,260,i,·,·
O=C(Nc1ccc(S(=O)(=O)NCc2ccco2)cc1)c1ccncc1,103,-4,1,i,253,i,·,·
CC(C)[C@H](NC(=O)c1ccc(Cl)cc1)C(=O)Nc1cccc(S(=O)(=O)N2CCOCC2)c1,105,·,·,·,·,·,·,·
COc1cc(Nc2ccc(S(=O)(=O)N3CCN(C)CC3)cc2[N+](=O)[O-])cc(OC)c1,104,·,·,i,288,i,9,-21*
CN1CCN(Cc2cc(=O)oc3cc4c(cc23)CCC4)CC1,104,-9,-19,i,288,i,22*,-49*
COc1ccc(-c2cn(-c3ccc(SC(F)F)cc3)c3[n+]2CCC3)cc1OC,103,0,-3,6.3*,274,i,32*,-39*
O=C(CNC(=O)c1cccs1)Nc1cccc(S(=O)(=O)N2CCOCC2)c1,98,·,·,·,·,·,·,·
C/C(=N\NC(=S)NC1CCCCC1)c1ccc(O)cc1,119,12,22,i,246,i,·,·
Cc1c(NC(=O)c2cccc(NC(=O)COc3cccc(Br)c3)c2)c(=O)n(-c2ccccc2)n1C,·,·,·,·,313,·,·,·
Cc1ccc(C(=O)c2cc([N+](=O)[O-])ccc2N2CCN(C)CC2)cc1,108,16,-1,12*,416,i,38*,i
CSc1nc2ccc(NC(=O)COc3ccccc3F)cc2s1,?,·,·,·,0,·,·,·
Cc1sc2c3ccsc3ccc2[n+]1C,101,21,-22,10*,266,i,66*,i
CCCCCCn1cc(C(=O)O)c(=O)c2cc(F)c(N3CCN(C)CC3)cc21,106,-4,2,6.9*,280,i,59*,-76*
COc1ccc(C(CC(=O)N2CCCC(C)C2)c2c(OC)cc(OC)c3c(-c4ccccc4)cc(=O)oc23)cc1 (centres undefined),102,·,15,i,133,i,5,i
CN(C)C1=NC[C@H](Cc2ccccc2)N1CCCCc1ccccc1,110,·,·,i,221,i,16*,i
O=C1[C@@H]2[C@H](Cc3ccc(O)cc3)N[C@]3(C(=O)Nc4ccccc43)[C@@H]2C(=O)N1c1ccc(F)cc1,97,4,-10,i,227,i,·,·
COc1ccc(-c2cc(C(=O)NNC(=O)c3csc(N4CCOCC4)n3)c3ccccc3n2)cc1OC,97,·,·,7.3*,505,i,11*,i
Cc1cc(NC(=O)CSc2nnc(COc3ccccc3)n2Cc2ccco2)no1,97,9,-10,i,159,i,·,·
CN(C)c1cccc2c(C=C(C#N)C#N)ccc(N(C)C)c12,108,-12,4,11*,661,i,57*,-73*
COc1cc(NC(=O)CCn2c(=S)[nH]c3ccccc3c2=O)cc(OC)c1OC,100,·,·,·,·,·,·,·
O=C1NC(Cc2ccccc2)c2nc3ccc(F)cc3c(=O)n2-c2ncccc21 (centres undefined),104,·,·,·,·,·,·,·
COCCOC(=O)c1[nH]c2c(c1C)C(=O)CC(c1ccccc1)C2 (centres undefined),112,14,-14,i,181,i,9,i
COc1ccc(CN2C(=O)[C@@H]3C(c4ccccc4Cl)=NO[C@@H]3C2=O)cc1,104,-11,-7,i,529,i,17*,i
